The results in this text go back to ChEMBL document CHEMBL1141557, “An expeditious one-pot synthesis of 1,6-dideoxy-N-alkylated nojirimycin derivatives and their inhibitory effects on the secretion of IFN-gamma and IL-4” (Bioorg Med Chem, 2008).

Active and inactive are the calls of the source. The rule behind the calls is not given here.

A short description of assay [1]: Inhibition of beta glucosidase. Put shortly: (§1)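 Enzyme added to substrate (0.4–5 mM) in 25 mM phosphate and nitrate buffer, with or without iminosugar at various concentrations. Substrates were p-nitrophenyl glycosides; β-galactosidase used o-nitrophenyl β-galactoside.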
A short description of assay [2]: Inhibition of beta galactosidase. Put shortly:
as §1

Assay [3] in a line: Inhibition of alpha mannosidase. Put shortly: as §1
The subject of assay [4] is Splenocyte. Nature of the assay: Inhibition of IL4-secretion in BALB/c mouse splenocytes at 60 uM after 72 hrs by ELISA. It counts as functional. Put shortly:
(§2)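 Splenocytes from BALB/c mouse spleens, red cells lysed with Tris–NH4Cl pH 7.2, in RPMI-1640 with 10% newborn calf serum; 5 × 10^5 cells per well. Cells pretreated 4 h with 10 µg/mL concanavalin A (type IV), then given compound and held 72 h at 37 °C, 5% CO2. IFN-γ or IL-4 in the supernatant measured by mouse cytokine ELISA, quantified from a standard curve (15.63–500 pg/mL).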

In assay [5] the target is T1, Beta-mannosidase (Homo sapiens) (UniProt O00462).
T1 sequence (whole entry): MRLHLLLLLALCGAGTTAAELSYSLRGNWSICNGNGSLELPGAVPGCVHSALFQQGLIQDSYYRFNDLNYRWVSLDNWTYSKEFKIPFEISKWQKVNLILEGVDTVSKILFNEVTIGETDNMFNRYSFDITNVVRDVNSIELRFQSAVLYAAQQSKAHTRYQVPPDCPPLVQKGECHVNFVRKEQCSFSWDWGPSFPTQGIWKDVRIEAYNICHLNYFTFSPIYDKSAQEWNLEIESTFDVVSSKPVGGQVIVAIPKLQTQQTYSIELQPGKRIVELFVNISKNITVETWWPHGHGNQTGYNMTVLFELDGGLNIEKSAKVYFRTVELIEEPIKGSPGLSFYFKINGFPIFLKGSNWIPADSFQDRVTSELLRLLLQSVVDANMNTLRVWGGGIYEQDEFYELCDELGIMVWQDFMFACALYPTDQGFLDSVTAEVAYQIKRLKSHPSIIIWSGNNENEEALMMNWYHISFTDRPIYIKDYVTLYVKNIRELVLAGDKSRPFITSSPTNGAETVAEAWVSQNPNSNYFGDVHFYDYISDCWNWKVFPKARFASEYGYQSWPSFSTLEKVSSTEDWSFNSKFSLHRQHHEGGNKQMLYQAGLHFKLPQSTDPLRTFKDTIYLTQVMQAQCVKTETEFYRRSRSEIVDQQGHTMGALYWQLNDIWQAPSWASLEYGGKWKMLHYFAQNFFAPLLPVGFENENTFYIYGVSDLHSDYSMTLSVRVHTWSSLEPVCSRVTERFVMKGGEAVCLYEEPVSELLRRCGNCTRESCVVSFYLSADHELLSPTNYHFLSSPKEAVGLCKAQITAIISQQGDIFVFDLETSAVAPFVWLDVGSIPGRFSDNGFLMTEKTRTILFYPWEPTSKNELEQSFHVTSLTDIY
In words: Inhibition of beta-mannosidase. Put shortly: as §1

A short description of assay [6]: Inhibition of alpha galactosidase. In short, it runs like this:
as §1

Assay [7] relates to Splenocyte. In words: Inhibition of IFN-gamma secretion in BALB/c mouse splenocytes at 60 uM after 72 hrs by ELISA. The assay is classed as functional. In short, it runs like this:
as §2
Background: An ELISA detects its analyte on a solid surface through an enzyme-linked reagent.

Assay [8] can be described thus: Inhibition of alpha-L-fucosidase. Put shortly:
as §1

Assay [9] in a line: Inhibition of alpha glucosidase. Put shortly:
as §1

Assay [10] can be described thus: Inhibition of concanavalin A-induced BALB/c mouse splenocyte proliferation at 30 uM by MTT assay. The assay is classed as functional. In short, it runs like this:
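Mouse splenocytes stimulated with concanavalin A; proliferation read by MTT assay as the mitochondrial dehydrogenase activity of surviving cells, with compound at 30 µM.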

Consider `C[C@@H]1[C@@H](O)[C@H](O)[C@@H](O)CN1CCN`, for which the result in assay [1], in assay [2], in assay [3], in assay [5], in [6] and in assay [8] was inactive. The results for the inhibition at 60 µM in assay [4] and in assay [7] were 64% and 41%, respectively.
As to `CCCCCCCCCCN1C[C@H](O)[C@@H](O)[C@H](O)[C@H]1C`, the result in assay [2], in [9], in assay [5], in assay [6] and in assay [8] was inactive. In addition, the figures for the inhibition at 60 µM in [4] and in assay [7] were 90% and 61%, respectively. In addition, at 30 µM the inhibition in assay [10] was 48.3%.
As to `C[C@@H]1[C@@H](O)[C@H](O)[C@@H](O)CN1CCO`, in [1], the IC50 came out at 34 µM. For the same compound, the result in assay [2], in assay [3], in [9], in assay [5] and in assay [6] was inactive. In addition, the inhibition at 60 µM in assay [4] is 57%; in assay [7], 29%.
Take `COCCN1C[C@H](O)[C@@H](O)[C@H](O)[C@H]1C`: the outcome in assay [1], in assay [2], in [3], in assay [9], in assay [5] and in assay [6] was inactive. The figures for the inhibition at 60 µM in assay [4] and in assay [7] were 58.8% and 16%, respectively.
For the compound `OC[C@H]1NC[C@H](O)[C@@H](O)[C@@H]1O` [DUVOGLUSTAT], testing at 30 µM in assay [10] gave an inhibition of 15.6%.
Take `C[C@@H]1[C@@H](O)[C@H](O)[C@@H](O)CN1C1CCCCC1`: the outcome in [1], in assay [2], in assay [3], in [5] and in [6] was inactive. The figures for the inhibition at 60 µM in assay [4] and in assay [7] were 57% and 9.1%, respectively.
As to `CC(=O)NCCN1C[C@H](O)[C@@H](O)[C@H](O)[C@H]1C`, in assay [1], the IC50 was more than 2000 µM. Besides, the outcome in [3], in assay [5], in assay [6] and in assay [8] was inactive. Further, the inhibition at 60 µM in assay [4] is 59.7%; in assay [7] it was 9%.
As to `C[C@H]1NC[C@H](O)[C@@H](O)[C@@H]1O`, the result in assay [1], in assay [2], in assay [3], in [5] and in assay [6] was inactive. Besides, the inhibition at 60 µM amounted to 58% in assay [4] and 9% in [7].
Regarding `CCCCN1C[C@H](O)[C@@H](O)[C@H](O)[C@H]1C`, the IC50 in assay [1] is 540 µM; in assay [3], 2000 µM; in [9], 77 µM; in assay [6] it was 234 µM; in assay [8], 3000 µM. Besides, the results for the inhibition at 60 µM in assay [4] and in [7] were 44% and 55.5%, respectively. For the same compound, the outcome in assay [5] was inactive.

One may read the inhibition as the relative decrease from the control value, in per cent. The term IC50 denotes the midpoint of a concentration-inhibition curve. Low readings indicate inhibition by little substance, high ones a need for much substance.
